In brackets after ≈: the same amount, converted by molar mass.
Legend:
Assay type in all cases: functional
[1] = system: Mycobacterium tuberculosis; test: Antimycobacterial activity against Mycobacterium tuberculosis H37Rv 331/88 after 14 days; details: H37Rv 331/88, 336 h
[2] = system: Mycobacterium tuberculosis; test: Antimycobacterial activity against Mycobacterium tuberculosis H37Rv 331/88 after 21 days; details: H37Rv 331/88, 504 h
Mycobacterium avium [3] = test: Antimycobacterial activity against Mycobacterium avium 330/80 after 14 days; details: 330/80, 336 h
Mycobacterium avium [4] = test: Antimycobacterial activity against Mycobacterium avium 330/80 after 21 days; details: 330/80, 504 h
Mycobacterium kansasii [5] = test: Antimycobacterial activity against Mycobacterium kansasii 235/80 after 7 days; details: 235/80, 168 h
Procedure, shortened: (§1)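 Šula's semisynthetic medium micromethod at 37 °C, read after 7, 14 and 21 days. The 1.0 McFarland suspension was diluted 10^-4. MIC determined. 6509/96 is a clinical isolate.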

Mycobacterium kansasii [6] = test: Antimycobacterial activity against Mycobacterium kansasii 235/80 after 14 days; details: 235/80, 336 h; procedure, shortened: as §1
Mycobacterium kansasii [7] = test: Antimycobacterial activity against Mycobacterium kansasii 235/80 after 21 days; details: 235/80, 504 h; procedure, shortened: as §1
Mycobacterium kansasii [8] = test: Antimycobacterial activity against Mycobacterium kansasii 6509/96 after 7 days; details: 6509/96, 168 h; procedure, shortened: as §1
Mycobacterium kansasii [9] = test: Antimycobacterial activity against Mycobacterium kansasii 6509/96 after 14 days; details: 6509/96, 336 h; procedure, shortened: as §1
Mycobacterium kansasii [10] = test: Antimycobacterial activity against Mycobacterium kansasii 6509/96 after 21 days; details: 6509/96, 504 h; procedure, shortened: as §1
Staphylococcus aureus [11] = test: Antibacterial activity against Staphylococcus aureus CCM 4516/08 after 24 hrs by microdilution broth method; details: CCM 4516/08, 24 h
Staphylococcus aureus [12] = test: Antibacterial activity against Staphylococcus aureus CCM 4516/08 after 48 hrs by microdilution broth method; details: CCM 4516/08, 48 h
Staphylococcus aureus [13] = test: Antibacterial activity against methicillin-resistant Staphylococcus aureus H 5996/08 after 24 hrs by microdilution broth method; details: H 5996/08, 24 h
Staphylococcus aureus [14] = test: Antibacterial activity against methicillin-resistant Staphylococcus aureus H 5996/08 after 48 hrs by microdilution broth method; details: H 5996/08, 48 h
[15] = system: Staphylococcus epidermidis; test: Antibacterial activity against Staphylococcus epidermidis H 6966/08 after 24 hrs by microdilution broth method; details: H 6966/08, 24 h
Procedure, shortened: (§2)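 Mueller-Hinton broth microdilution (modified M07-A07), pH 7.4 (±0.2). Compounds dissolved in DMSO, tested at final 500 to 0.49 µmol/L. Inoculum in sterile water matched to 0.5 McFarland. Incubated in the dark, humid atmosphere, 35 °C, read at 24 and 48 h visually and at 540 nm. MIC taken as ≥95% growth reduction (IC95) versus control.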

[16] = system: Staphylococcus epidermidis; test: Antibacterial activity against Staphylococcus epidermidis H 6966/08 after 48 hrs by microdilution broth method; details: H 6966/08, 48 h; procedure, shortened: as §2
Enterococcus sp. [17] = test: Antibacterial activity against Enterococcus sp. J 14365/08 after 24 hrs by microdilution broth method; details: J 14365/08, 24 h; procedure, shortened: as §2
Enterococcus sp. [18] = test: Antibacterial activity against Enterococcus sp. J 14365/08 after 48 hrs by microdilution broth method; details: J 14365/08, 48 h; procedure, shortened: as §2
Escherichia coli [19] = test: Antibacterial activity against Escherichia coli CCM4517 after 24 hrs by microdilution broth method; details: CCM4517, 24 h; procedure, shortened: as §2
Escherichia coli [20] = test: Antibacterial activity against Escherichia coli CCM4517 after 48 hrs by microdilution broth method; details: CCM4517, 48 h; procedure, shortened: as §2
Klebsiella pneumoniae [21] = test: Antibacterial activity against Klebsiella pneumoniae D 11750/08 after 24 hrs by microdilution broth method; details: D 11750/08, 24 h; procedure, shortened: as §2
Klebsiella pneumoniae [22] = test: Antibacterial activity against Klebsiella pneumoniae D 11750/08 after 48 hrs by microdilution broth method; details: D 11750/08, 48 h; procedure, shortened: as §2
Klebsiella pneumoniae [23] = test: Antibacterial activity against ESBL-positive Klebsiella pneumoniae J 14368/08 after 24 hrs by microdilution broth method; details: J 14368/08, 24 h; procedure, shortened: as §2
Klebsiella pneumoniae [24] = test: Antibacterial activity against ESBL-positive Klebsiella pneumoniae J 14368/08 after 48 hrs by microdilution broth method; details: J 14368/08, 48 h; procedure, shortened: as §2
Pseudomonas aeruginosa [25] = test: Antibacterial activity against Pseudomonas aeruginosa CCM 1961 after 24 hrs by microdilution broth method; details: CCM 1961, 24 h; procedure, shortened: as §2
Pseudomonas aeruginosa [26] = test: Antibacterial activity against Pseudomonas aeruginosa CCM 1961 after 48 hrs by microdilution broth method; details: CCM 1961, 48 h; procedure, shortened: as §2
Candida albicans [27] = test: Antifungal activity against Candida albicans ATCC 44859 after 24 hrs by microdilution broth method; details: ATCC 44859, 24 h
Procedure, shortened: (§3)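 CLSI M27-A3 broth microdilution in RPMI 1640 with glutamine, buffered to pH 7.0 with MOPS; DMSO diluent. Yeast inoculum 5 × 10^3 ± 0.2 CFU/mL. Moulds grown on Sabouraud agar 3–10 days before spore harvest, final inoculum 0.5-5 × 10^4 CFU/mL, checked in a Bürker chamber. Incubated dark, humid, 35 °C, read at 24 and 48 h visually and at 540 nm. MIC taken as ≥80% (yeasts) or ≥50% (filamentous) growth reduction versus control.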

Candida albicans [28] = test: Antifungal activity against Candida albicans ATCC 44859 after 48 hrs by microdilution broth method; details: ATCC 44859, 48 h; procedure, shortened: as §3
Candida tropicalis [29] = test: Antifungal activity against Candida tropicalis 156 after 24 hrs by microdilution broth method; details: Candida tropicalis, 156, 24 h; procedure, shortened: as §3
Candida tropicalis [30] = test: Antifungal activity against Candida tropicalis 156 after 48 hrs by microdilution broth method; details: Candida tropicalis, 156, 48 h; procedure, shortened: as §3
Pichia kudriavzevii [31] = test: Antifungal activity against Candida krusei E28 after 24 hrs by microdilution broth method; details: E28, 24 h; procedure, shortened: as §3
Pichia kudriavzevii [32] = test: Antifungal activity against Candida krusei E28 after 48 hrs by microdilution broth method; details: E28, 48 h; procedure, shortened: as §3
Nakaseomyces glabratus [33] = test: Antifungal activity against Candida glabrata 20/I after 24 hrs by microdilution broth method; procedure, shortened: as §3
Nakaseomyces glabratus [34] = test: Antifungal activity against Candida glabrata 20/I after 48 hrs by microdilution broth method; procedure, shortened: as §3
Trichosporon asahii [35] = test: Antifungal activity against Trichosporon asahii 1188 after 24 hrs by microdilution broth method; details: Trichosporon asahii, 1188, 24 h; procedure, shortened: as §3
Trichosporon asahii [36] = test: Antifungal activity against Trichosporon asahii 1188 after 48 hrs by microdilution broth method; details: Trichosporon asahii, 1188, 48 h; procedure, shortened: as §3
Aspergillus fumigatus [37] = test: Antifungal activity against Aspergillus fumigatus 231 after 24 hrs by microdilution broth method; details: Aspergillus fumigatus, 231, 24 h; procedure, shortened: as §3
Aspergillus fumigatus [38] = test: Antifungal activity against Aspergillus fumigatus 231 after 48 hrs by microdilution broth method; details: Aspergillus fumigatus, 231, 48 h; procedure, shortened: as §3
Lichtheimia corymbifera [39] = test: Antifungal activity against Absidia corymbifera 272 after 24 hrs by microdilution broth method; details: Lichtheimia corymbifera, 272, 24 h; procedure, shortened: as §3
Lichtheimia corymbifera [40] = test: Antifungal activity against Absidia corymbifera 272 after 48 hrs by microdilution broth method; details: Lichtheimia corymbifera, 272, 48 h; procedure, shortened: as §3
[41] = system: Trichophyton mentagrophytes; test: Antifungal activity against Trichophyton mentagrophytes 445 after 24 hrs by microdilution broth method; details: Trichophyton mentagrophytes, 445, 24 h
[42] = system: Trichophyton mentagrophytes; test: Antifungal activity against Trichophyton mentagrophytes 445 after 48 hrs by microdilution broth method; details: Trichophyton mentagrophytes, 445, 48 h

O=C(Nc1cccc(F)c1)c1ccc([N+](=O)[O-])cc1O
MIC [1]: 16 µM (≈ 4.42 µg/mL) | MIC [2]: 16 µM (≈ 4.42 µg/mL) | MIC (Mycobacterium avium [3]): 62.5 µM (≈ 17.3 µg/mL) | MIC (Mycobacterium avium [4]): 125 µM (≈ 34.5 µg/mL) | MIC (Mycobacterium kansasii [5]): 16 µM (≈ 4.42 µg/mL) | MIC (Mycobacterium kansasii [6]): 16 µM (≈ 4.42 µg/mL) | MIC (Mycobacterium kansasii [7]): 32 µM (≈ 8.84 µg/mL) | MIC (Mycobacterium kansasii [8]): 16 µM (≈ 4.42 µg/mL) | MIC (Mycobacterium kansasii [9]): 32 µM (≈ 8.84 µg/mL) | MIC (Mycobacterium kansasii [10]): 32 µM (≈ 8.84 µg/mL) | MIC (Staphylococcus aureus [11]): 15.6 µM (≈ 4.31 µg/mL) | MIC (Staphylococcus aureus [12]): 31.2 µM (≈ 8.63 µg/mL) | MIC (Staphylococcus aureus [13]): 15.6 µM (≈ 4.31 µg/mL) | MIC (Staphylococcus aureus [14]): 31.2 µM (≈ 8.63 µg/mL) | MIC [15]: 15.6 µM (≈ 4.31 µg/mL) | MIC [16]: 31.2 µM (≈ 8.63 µg/mL) | MIC (Enterococcus sp. [17]): 500 µM (≈ 138 µg/mL) | MIC (Enterococcus sp. [18]): > 500 µM | MIC (Escherichia coli [19]): 250 µM (≈ 69.1 µg/mL) | MIC (Escherichia coli [20]): 250 µM (≈ 69.1 µg/mL) | MIC (Klebsiella pneumoniae [21]): 500 µM (≈ 138 µg/mL) | MIC (Klebsiella pneumoniae [22]): > 500 µM | MIC (Klebsiella pneumoniae [23]): 500 µM (≈ 138 µg/mL) | MIC (Klebsiella pneumoniae [24]): 500 µM (≈ 138 µg/mL) | MIC (Pseudomonas aeruginosa [25]): > 500 µM | MIC (Pseudomonas aeruginosa [26]): > 500 µM | MIC (Candida albicans [27]): 250 µM (≈ 69.1 µg/mL) | MIC (Candida albicans [28]): 500 µM (≈ 138 µg/mL) | MIC (Candida tropicalis [29]): 250 µM (≈ 69.1 µg/mL) | MIC (Candida tropicalis [30]): 500 µM (≈ 138 µg/mL) | MIC (Pichia kudriavzevii [31]): 62.5 µM (≈ 17.3 µg/mL) | MIC (Pichia kudriavzevii [32]): 62.5 µM (≈ 17.3 µg/mL) | MIC (Nakaseomyces glabratus [33]): > 500 µM | MIC (Nakaseomyces glabratus [34]): > 500 µM | MIC (Trichosporon asahii [35]): 250 µM (≈ 69.1 µg/mL) | MIC (Trichosporon asahii [36]): 250 µM (≈ 69.1 µg/mL) | MIC (Aspergillus fumigatus [37]): 250 µM (≈ 69.1 µg/mL) | MIC (Aspergillus fumigatus [38]): 250 µM (≈ 69.1 µg/mL) | MIC (Lichtheimia corymbifera [39]): 250 µM (≈ 69.1 µg/mL) | MIC (Lichtheimia corymbifera [40]): 250 µM (≈ 69.1 µg/mL) | MIC [41]: 500 µM (≈ 138 µg/mL) | MIC [42]: 500 µM (≈ 138 µg/mL)

O=C(Nc1cccc([N+](=O)[O-])c1)c1cc([N+](=O)[O-])ccc1O
MIC [1]: 62.5 µM (≈ 19 µg/mL) | MIC [2]: 62.5 µM (≈ 19 µg/mL) | MIC (Mycobacterium avium [3]): 125 µM (≈ 37.9 µg/mL) | MIC (Mycobacterium avium [4]): 125 µM (≈ 37.9 µg/mL) | MIC (Mycobacterium kansasii [5]): 16 µM (≈ 4.85 µg/mL) | MIC (Mycobacterium kansasii [6]): 62.5 µM (≈ 19 µg/mL) | MIC (Mycobacterium kansasii [7]): 125 µM (≈ 37.9 µg/mL) | MIC (Mycobacterium kansasii [8]): 62.5 µM (≈ 19 µg/mL) | MIC (Mycobacterium kansasii [9]): 125 µM (≈ 37.9 µg/mL) | MIC (Mycobacterium kansasii [10]): 125 µM (≈ 37.9 µg/mL) | MIC (Staphylococcus aureus [11]): 500 µM (≈ 152 µg/mL) | MIC (Staphylococcus aureus [12]): 500 µM (≈ 152 µg/mL) | MIC (Staphylococcus aureus [13]): 500 µM (≈ 152 µg/mL) | MIC (Staphylococcus aureus [14]): 500 µM (≈ 152 µg/mL) | MIC [15]: 500 µM (≈ 152 µg/mL) | MIC [16]: 500 µM (≈ 152 µg/mL) | MIC (Enterococcus sp. [17]): > 500 µM | MIC (Enterococcus sp. [18]): > 500 µM | MIC (Escherichia coli [19]): > 500 µM | MIC (Escherichia coli [20]): > 500 µM | MIC (Klebsiella pneumoniae [21]): > 500 µM | MIC (Klebsiella pneumoniae [22]): > 500 µM | MIC (Klebsiella pneumoniae [23]): > 500 µM | MIC (Klebsiella pneumoniae [24]): > 500 µM | MIC (Pseudomonas aeruginosa [25]): > 500 µM | MIC (Pseudomonas aeruginosa [26]): > 500 µM | MIC (Candida albicans [27]): > 250 µM | MIC (Candida albicans [28]): > 250 µM | MIC (Candida tropicalis [29]): > 250 µM | MIC (Candida tropicalis [30]): > 250 µM | MIC (Pichia kudriavzevii [31]): > 250 µM | MIC (Pichia kudriavzevii [32]): > 250 µM | MIC (Nakaseomyces glabratus [33]): > 250 µM | MIC (Nakaseomyces glabratus [34]): > 250 µM | MIC (Trichosporon asahii [35]): > 250 µM | MIC (Trichosporon asahii [36]): > 250 µM | MIC (Aspergillus fumigatus [37]): > 250 µM | MIC (Aspergillus fumigatus [38]): > 250 µM | MIC (Lichtheimia corymbifera [39]): > 250 µM | MIC (Lichtheimia corymbifera [40]): > 250 µM | MIC [41]: > 250 µM | MIC [42]: > 250 µM
